Test results reported in publication PMC5634372 (International Journal of Nanomedicine, 2017).

What was measured:
[1] = test system: xenograft model of colon cancer; conditions: cited from earlier work
MDA-MB-231 xenografts = test: Xenograft model of TNBC, tumor growth; type: in vivo, SCID mice; conditions: 10 mg/kg iv twice a week for 2 weeks, vs vehicle control
In short: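 Female SCID mice (7–8 weeks) given s.c. rear-flank 1×10^6 MDA-MB-231 cells in 0.1 mL 50% Matrigel. At 100 mm3, randomized (eight per group). Dosed via tail vein twice weekly for 2 weeks with free or SMA-micelle test compound, or vehicle (100 μL; SMA in NaOH, pH 7.4). Tumor volume (L×W×H) by electronic calipers, two independent measurements bi-weekly. Euthanized day 24.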

TNBC cell lines = conditions: cited from earlier work

COc1cc(C=C2CN(C)CC(=Cc3cc(OC)c(OC)c(OC)c3)C2=O)cc(OC)c1OC [RL71, 3,5-bis(3,4,5-trimethoxybenzylidene)-1-methylpiperidine-4-one]
body weight ([1]; 4 mg/kg, after 15 days): nonsignificant loss of body weight | tumor growth ([1]; 4 mg/kg/day intraperitoneally for 14 days): significantly suppressed tumor growth | liver or spleen weight ([1]; intraperitoneal administration for 2 weeks): did not alter liver or spleen weight | growth rate of colon tumors following treatment ([1]; over 15 days, 4 mg/kg/day ip): 400% | tumor growth (MDA-MB-231 xenografts): unable to suppress tumor growth | apoptosis and cell cycle effect (TNBC cell lines; 1 µM, several TNBC cell lines): induced apoptosis and elicited G2/M phase cell cycle arrest | cytotoxic potency relative to curcumin (TNBC cell lines; greater than curcumin): 20 fold
